Measured values published in ChEMBL document CHEMBL1127424, “7-azetidinylquinolones as antibacterial agents. 2. Synthesis and biological activity of 7-(2,3-disubstituted-1-azetidinyl)-4-oxoquinoline- and -1,8-naphthyridine-3-carboxylic acids. Properties and structure-activity relationships of quinolones with an azetidine moiety” (J Med Chem, 1994).
Values after ≈ are worked out from the molar mass of the structure shown.

Key:
[1] = Dissociation constant (pKa); assay type: physicochemical; conditions: read-out: pKa2
Outline: (§1)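 Spectrophotometric titration at 20 ± 1 °C, 0.1 M ionic strength, pH varied with H2SO4 or NaOH made up in the compound stock. Absorbance followed at compound-specific wavelengths chosen from 200–400 nm scans. pKa1 and pKa2 taken as the inflection points of the two-step absorbance vs pH curve.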

[2] = HPLC capacity factor (k'); assay type: ADME
Outline: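 Ion-pair reversed-phase HPLC on ODS-2 (10 μm) at 45 °C. Mobile phase: 10 mM sodium heptanesulfonate plus 50 mM KH2PO4 (pH 3.5)–methanol 45:55, 1 mL/min. Samples at 100 μg/mL in DMF, injected in duplicate, UV 280 nm. k' = (tR − t0)/t0.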

[3] = Measured ionization constant (pKa); assay type: physicochemical; conditions: read-out: pKa1; outline: as §1
[4] = test system: Staphylococcus aureus; assay: In vitro minimum inhibitory concentration for Staphylococcus aureus ATCC 25178; assay type: functional
Outline: (§2)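 Serial 2-fold agar dilution in Mueller Hinton medium, run alongside a reference quinolone. Inoculum adjusted to 10⁸ cfu/mL; compound range 0.007–16 μg/mL.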

[5] = test system: Pseudomonas aeruginosa; assay: In vitro minimum inhibitory concentration for Pseudomonas aeruginosa ATCC 10145; assay type: functional; outline: as §2
[6] = test system: Enterobacter cloacae; assay: In vitro minimum inhibitory concentration for Enterobacter cloacae ATCC 23355; assay type: functional
[7] = test system: Enterococcus faecalis; assay: In vitro minimum inhibitory concentration for Streptococcus faecalis ATCC 10541; assay type: functional; outline: as §2
[8] = AUC (0-4 hr) ug/ml/h; assay type: ADME, cell-free; parameters: time < 4 hr; concentration or dose not given beside the values; conditions: plasma
Outline: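 Mice dosed once orally at 50 mg/kg; blood taken from groups of six mice at 0.5, 1, 2 and 4 h. Serum drug assayed by disk agar diffusion bioassay (Bacillus subtilis ATCC 6633 on Seed Agar, 37 °C, 18 h), giving total activity.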

[9] = test system: Mus musculus; assay: Evaluation of efficacy on systemic infections Pseudomonas aeruginosa HS-116, after oral administration in mice; assay type: functional
Outline: (§3)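 Single oral dose given immediately after infection, one of four doses per group, chosen from in vitro activity. Survival scored after one week. ED50 (total mg/kg protecting 50%) interpolated from survival rates.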

[10] = test system: Staphylococcus epidermidis; assay: In vitro minimum inhibitory concentration for Staphylococcus epidermidis ATCC 155-1; assay type: functional; outline: as §2
[11] = test system: Bacillus subtilis; assay: In vitro minimum inhibitory concentration for Bacillus subtilis ATCC 6633; assay type: functional; outline: as §2
[12] = test system: Morganella morganii; assay: In vitro minimum inhibitory concentration for Morganella morganii ATCC 8019; assay type: functional; outline: as §2
[13] = test system: Mus musculus; assay: Evaluation of efficacy on systemic infections Staphylococcus aureus HS-93, after oral administration in mice; assay type: functional; outline: as §3
[14] = test system: Bacillus cereus; assay: In vitro minimum inhibitory concentration for Bacillus cereus ATCC 11778; assay type: functional; outline: as §2
[15] = Solubility (buffer pH 7.4); assay type: physicochemical; conditions: read-out: S
Outline: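 Excess solid shaken in 0.05 M phosphate buffer pH 7.4 for 24 h at 25 °C. Suspension filtered through 0.22 μm, discarding the first portion. Filtrate diluted in 0.1 N HCl or 0.1 N NaOH and read by UV at the compound's absorbance maximum.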

[16] = test system: Escherichia coli; assay: In vitro minimum inhibitory concentration for Escherichia coli ATCC 10799; assay type: functional; outline: as §2
[17] = test system: Proteus vulgaris; assay: In vitro minimum inhibitory concentration for Proteus vulgaris ATCC 8427; assay type: functional; outline: as §2
[18] = test system: Klebsiella pneumoniae; assay: In vitro minimum inhibitory concentration to inhibit Klebsiella pneumoniae ATCC 10031; assay type: functional; outline: as §2
[19] = test system: Mus musculus; assay: Evaluation of efficacy on systemic infections Escherichia coli HM-42, after oral administration in mice; assay type: functional; outline: as §3
[20] = Measured inonisation constant (pKa); assay type: physicochemical; conditions: read-out: pKa2; outline: as §1

SMILES | pKa [1] | Log k' [2] | pKa [3] | MIC [4] | MIC [5] | MIC [6] | MIC [7] | AUC [8] | MIC [10] | MIC [11] | MIC [12] | MIC [14] | solubility [15] | MIC [16] | MIC [17] | MIC [18] | pKa [20] | ED50 [9] | ED50 [13] | ED50 [19]
CNC1CN(c2cc3c(cc2F)c(=O)c(C(=O)O)cn3C2CC2)C1 | 8.56 | 0.0215 | 6.54 |  |  |  |  |  |  |  |  |  |  |  |  |  |  |  |  | 
CN[C@H]1CN(c2cc3c(cc2F)c(=O)c(C(=O)O)cn3C2CC2)[C@@H]1C | 8.6 | 0.179 | 6.5 | 0.12 µg/mL (≈ 0.347 µM) | 0.5 µg/mL (≈ 1.45 µM) | 0.03 µg/mL (≈ 0.0869 µM) | 0.25 µg/mL (≈ 0.724 µM) | 10300 ng·h/mL | 0.06 µg/mL (≈ 0.174 µM) | 0.03 µg/mL (≈ 0.0869 µM) | 0.06 µg/mL (≈ 0.174 µM) | 0.12 µg/mL (≈ 0.347 µM) | 9.2 µg/mL (≈ 26.6 µM) | 0.06 µg/mL (≈ 0.174 µM) | 0.12 µg/mL (≈ 0.347 µM) | 0.03 µg/mL (≈ 0.0869 µM) |  | 80.4 mg/kg | 23.3 mg/kg | 2 mg/kg
CCNC1CN(c2cc3c(cc2F)c(=O)c(C(=O)O)cn3C2CC2)C1 |  |  | 6.48 |  |  |  |  |  |  |  |  |  |  |  |  |  | 8.62 |  |  | 
C[C@@H]1[C@@H](N(C)C)CN1c1c(F)cc2c(=O)c(C(=O)O)cn(C3CC3)c2c1F | 8.2 | 0.769 | 6.08 | 0.12 µg/mL (≈ 0.318 µM) | 2 µg/mL (≈ 5.3 µM) | 0.12 µg/mL (≈ 0.318 µM) | 1 µg/mL (≈ 2.65 µM) | 23200 ng·h/mL | 0.06 µg/mL (≈ 0.159 µM) | 0.015 µg/mL (≈ 0.0397 µM) | 0.25 µg/mL (≈ 0.662 µM) | 1 µg/mL (≈ 2.65 µM) | 97.1 µg/mL (≈ 257 µM) | 0.25 µg/mL (≈ 0.662 µM) | 0.25 µg/mL (≈ 0.662 µM) | 0.06 µg/mL (≈ 0.159 µM) |  | 164 mg/kg | 17.9 mg/kg | 3.1 mg/kg
C[C@H]1[C@H](N)CN1c1c(F)cc2c(=O)c(C(=O)O)cn(C3CC3)c2c1F | 8.35 | 0.0755 | 6.13 | 0.06 µg/mL (≈ 0.172 µM) | 0.25 µg/mL (≈ 0.716 µM) | 0.03 µg/mL (≈ 0.0859 µM) | 0.25 µg/mL (≈ 0.716 µM) | 24500 ng·h/mL | 0.06 µg/mL (≈ 0.172 µM) | 0.03 µg/mL (≈ 0.0859 µM) | 0.03 µg/mL (≈ 0.0859 µM) | 0.06 µg/mL (≈ 0.172 µM) | 23.2 µg/mL (≈ 66.4 µM) | 0.015 µg/mL (≈ 0.0429 µM) | 0.06 µg/mL (≈ 0.172 µM) | 0.03 µg/mL (≈ 0.0859 µM) |  | 22.1 mg/kg | 9 mg/kg | 2 mg/kg
CN[C@H]1CN(c2c(F)cc3c(=O)c(C(=O)O)cn(C4CC4)c3c2F)[C@@H]1C | 8.5 | 0.292 | 6.13 | 0.06 µg/mL (≈ 0.165 µM) | 0.5 µg/mL (≈ 1.38 µM) | 0.03 µg/mL (≈ 0.0826 µM) | 0.5 µg/mL (≈ 1.38 µM) | 20800 ng·h/mL | 0.06 µg/mL (≈ 0.165 µM) | 0.03 µg/mL (≈ 0.0826 µM) | 0.06 µg/mL (≈ 0.165 µM) | 0.06 µg/mL (≈ 0.165 µM) | 13.1 µg/mL (≈ 36.1 µM) | 0.06 µg/mL (≈ 0.165 µM) | 0.12 µg/mL (≈ 0.33 µM) | 0.03 µg/mL (≈ 0.0826 µM) |  | 70.5 mg/kg | 11.2 mg/kg | 2.3 mg/kg
C[C@H]1[C@H](N)CN1c1nc2c(cc1F)c(=O)c(C(=O)O)cn2C1CC1 | 8.31 | -0.0304 | 6.26 | 0.12 µg/mL (≈ 0.361 µM) | 0.5 µg/mL (≈ 1.5 µM) | 0.03 µg/mL (≈ 0.0903 µM) | 0.25 µg/mL (≈ 0.752 µM) | 27200 ng·h/mL | 0.12 µg/mL (≈ 0.361 µM) | 0.03 µg/mL (≈ 0.0903 µM) | 0.03 µg/mL (≈ 0.0903 µM) | 0.06 µg/mL (≈ 0.181 µM) | 20.3 µg/mL (≈ 61.1 µM) | 0.03 µg/mL (≈ 0.0903 µM) | 0.06 µg/mL (≈ 0.181 µM) | 0.03 µg/mL (≈ 0.0903 µM) |  | 95.4 mg/kg | 13.8 mg/kg | 3.5 mg/kg

Further lines, with some results ahead:

pKa [1] | Log k' [2] | pKa [3] | MIC [4] | MIC [5] | MIC [6] | MIC [7] | AUC [8] | MIC [10] | MIC [11] | MIC [12] | MIC [14] | solubility [15] | MIC [16] | MIC [17] | MIC [18] | pKa [20] | SMILES | ED50 [9] | ED50 [13] | ED50 [19]
8.45 | 0.1061 | 6.08 |  |  |  |  |  |  |  |  |  | 1.7 µg/mL (≈ 4.65 µM) |  |  |  |  | CC1(N)CN(c2c(F)cc3c(=O)c(C(=O)O)cn(C4CC4)c3c2Cl)C1 |  |  | 
8.2 | -0.0438 | 6.12 |  |  |  |  |  |  |  |  |  | 1.8 µg/mL (≈ 5.37 µM) |  |  |  |  | NC1CN(c2c(F)cc3c(=O)c(C(=O)O)cn(C4CC4)c3c2F)C1 |  |  | 
8.21 | -0.1606 | 6.38 |  |  |  |  |  |  |  |  |  | 13.9 µg/mL (≈ 41.8 µM) |  |  |  |  | CC1(N)CN(c2nc3c(cc2F)c(=O)c(C(=O)O)cn3C2CC2)C1 |  |  | 
